The source made the active and inactive calls. The rule behind the calls is not given here.
Key:
Mus musculus [1] = test: Antialzheimer activity in 5XFAD mouse assessed as reduction in plaque pathology in […] cortex at 600 ppm administered as rodent chow starting from 1.5 months and measured after 5 months by immunolabeling based confocal microscopic analysis; assay type: functional, organism-based; details: route po, time 3.5 months
In short: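 5xFAD mice received 600 ppm PLX3397 in AIN-76A chow from 1.5 to 5 months of age. Brain sections were stained with Thio-S for dense-core plaques and immunolabeled for IBA1, then examined by confocal microscopy.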

[2] = target: Serine/threonine-protein kinase SIK2 (Homo sapiens, UniProt Q9H0K1); test: Inhibition of SNF1LK2 (unknown origin)
Sequence of Serine/threonine-protein kinase SIK2 (Q9H0K1 whole entry): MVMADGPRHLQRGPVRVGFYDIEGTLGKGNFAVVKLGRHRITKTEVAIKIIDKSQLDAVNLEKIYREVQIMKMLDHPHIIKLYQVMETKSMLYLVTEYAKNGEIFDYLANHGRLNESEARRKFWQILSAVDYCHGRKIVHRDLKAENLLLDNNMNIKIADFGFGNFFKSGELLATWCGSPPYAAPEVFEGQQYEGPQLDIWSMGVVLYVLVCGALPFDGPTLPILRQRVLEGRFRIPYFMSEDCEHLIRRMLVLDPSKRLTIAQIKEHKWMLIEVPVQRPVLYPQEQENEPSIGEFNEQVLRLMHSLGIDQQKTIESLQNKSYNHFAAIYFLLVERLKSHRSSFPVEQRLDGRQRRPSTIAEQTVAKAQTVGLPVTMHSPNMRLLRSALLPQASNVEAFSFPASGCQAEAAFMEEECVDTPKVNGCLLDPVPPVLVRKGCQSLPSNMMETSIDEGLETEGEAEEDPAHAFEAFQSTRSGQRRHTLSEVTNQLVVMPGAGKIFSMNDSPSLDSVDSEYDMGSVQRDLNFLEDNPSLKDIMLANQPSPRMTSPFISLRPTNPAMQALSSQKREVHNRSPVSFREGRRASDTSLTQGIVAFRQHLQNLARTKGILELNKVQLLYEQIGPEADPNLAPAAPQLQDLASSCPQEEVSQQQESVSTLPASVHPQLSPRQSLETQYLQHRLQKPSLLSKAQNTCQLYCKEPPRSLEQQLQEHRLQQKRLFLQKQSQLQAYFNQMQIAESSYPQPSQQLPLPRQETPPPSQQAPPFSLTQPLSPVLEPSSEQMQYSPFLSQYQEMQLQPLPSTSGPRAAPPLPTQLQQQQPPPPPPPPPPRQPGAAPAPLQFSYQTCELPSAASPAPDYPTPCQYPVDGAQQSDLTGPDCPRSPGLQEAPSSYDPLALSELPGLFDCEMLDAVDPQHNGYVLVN

[3] = Effect on Spi1 gene expression in 5XFAD mouse cortex at 1200 ppm administered as rodent chow starting from 1.5 months and measured after 7 months by RNA-Seq analysis (reference value: 1.689 to 2.928 RPKM); assay type: functional; details: route po, time 5.5 months, 4015 h
[4] = Half-life in dog at 1.00 mg/kg, iv administered as single dose; assay type: ADME, organism-based, Canis lupus familiaris; details: in vivo
[5] = Oral bioavailability in female rat at 45 mg/kg administered as single via gavage; assay type: ADME, organism-based; details: in vivo
Mus musculus [6] = test: Antialzheimer activity in 5XFAD mouse assessed as alteration in plaque morphology in cortex at 1200 ppm administered as rodent chow starting from 1.5 months and measured after 7 months by Thio-S labeling based confocal microscopic analysis; assay type: functional, organism-based; details: route po, time 5.5 months
[7] = Effect on Cx3cr1 gene expression in 5XFAD mouse cortex at 1200 ppm administered as rodent chow starting from 1.5 months and measured after 7 months by RNA-Seq analysis (reference value: 15.803 to 19.787); assay type: functional; details: route po, time 5.5 months, 4015 h
[8] = target: Fibroblast growth factor receptor 2 (Homo sapiens, UniProt P21802); test: Inhibition of FGFR2 (unknown origin)
Sequence of Fibroblast growth factor receptor 2 (P21802 whole entry): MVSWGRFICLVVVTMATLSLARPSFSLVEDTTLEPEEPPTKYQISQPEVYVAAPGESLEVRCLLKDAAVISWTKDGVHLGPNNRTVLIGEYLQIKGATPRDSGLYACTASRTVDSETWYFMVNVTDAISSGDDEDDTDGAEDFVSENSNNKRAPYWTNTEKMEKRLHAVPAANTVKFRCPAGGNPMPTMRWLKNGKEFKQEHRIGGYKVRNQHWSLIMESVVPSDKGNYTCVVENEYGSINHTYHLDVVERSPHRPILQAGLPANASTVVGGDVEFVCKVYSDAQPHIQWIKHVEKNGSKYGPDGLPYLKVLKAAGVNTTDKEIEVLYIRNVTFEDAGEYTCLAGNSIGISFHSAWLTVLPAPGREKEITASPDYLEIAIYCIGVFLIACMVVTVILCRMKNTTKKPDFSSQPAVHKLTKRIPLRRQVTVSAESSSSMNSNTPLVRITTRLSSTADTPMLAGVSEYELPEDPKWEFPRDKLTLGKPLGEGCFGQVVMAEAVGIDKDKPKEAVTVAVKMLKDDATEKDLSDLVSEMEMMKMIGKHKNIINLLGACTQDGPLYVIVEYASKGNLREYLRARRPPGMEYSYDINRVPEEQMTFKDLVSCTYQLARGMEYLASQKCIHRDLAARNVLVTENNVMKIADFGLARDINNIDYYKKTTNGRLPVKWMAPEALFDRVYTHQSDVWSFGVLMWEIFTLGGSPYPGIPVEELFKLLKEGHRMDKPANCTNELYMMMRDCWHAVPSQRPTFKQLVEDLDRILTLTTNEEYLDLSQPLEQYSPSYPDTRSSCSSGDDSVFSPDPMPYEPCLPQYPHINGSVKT

Mus musculus [9] = test: Prevention of Gabrb2 gene downregulation in 5XFAD mouse hippocampus at 1200 ppm administered as rodent chow starting from 1.5 months and measured after 7 months by Nanostring analysis; assay type: functional, tissue-based; details: route po, time 5.5 months
Mus musculus [10] = test: Antialzheimer activity in 5XFAD mouse assessed as A11 protein intensity at 1200 ppm administered as rodent chow starting from 1.5 months and measured after 7 months by immunoblot analysis (reference value: 54.431 to 142.272 a.u.); assay type: functional; details: route po, time 5.5 months, 4015 h
[11] = Effect on Itgax gene expression in wild type mouse hippocampus at 1200 ppm administered as rodent chow starting from 1.5 months and measured after 7 months by RNA-Seq analysis (reference value: 0.057 to 0.109 RPKM); assay type: functional; details: route po, time 5.5 months, 4015 h
[12] = target: T1, Macrophage colony-stimulating factor 1 receptor (Mus musculus) (UniProt P09581); test: (§1) In vivo inhibition of CSF1R in wildtype mouse assessed as iron reactivity by measuring hemosiderin intensity of prussian blue staining in […] cortex at 1200 ppm administered as rodent chow starting from 1.5 months and measured after 7 months by confocal microscopic analysis (reference value: 0.059 to 2.835 a.u.); assay type: functional; details: route po, time 5.5 months
T1 sequence (whole entry): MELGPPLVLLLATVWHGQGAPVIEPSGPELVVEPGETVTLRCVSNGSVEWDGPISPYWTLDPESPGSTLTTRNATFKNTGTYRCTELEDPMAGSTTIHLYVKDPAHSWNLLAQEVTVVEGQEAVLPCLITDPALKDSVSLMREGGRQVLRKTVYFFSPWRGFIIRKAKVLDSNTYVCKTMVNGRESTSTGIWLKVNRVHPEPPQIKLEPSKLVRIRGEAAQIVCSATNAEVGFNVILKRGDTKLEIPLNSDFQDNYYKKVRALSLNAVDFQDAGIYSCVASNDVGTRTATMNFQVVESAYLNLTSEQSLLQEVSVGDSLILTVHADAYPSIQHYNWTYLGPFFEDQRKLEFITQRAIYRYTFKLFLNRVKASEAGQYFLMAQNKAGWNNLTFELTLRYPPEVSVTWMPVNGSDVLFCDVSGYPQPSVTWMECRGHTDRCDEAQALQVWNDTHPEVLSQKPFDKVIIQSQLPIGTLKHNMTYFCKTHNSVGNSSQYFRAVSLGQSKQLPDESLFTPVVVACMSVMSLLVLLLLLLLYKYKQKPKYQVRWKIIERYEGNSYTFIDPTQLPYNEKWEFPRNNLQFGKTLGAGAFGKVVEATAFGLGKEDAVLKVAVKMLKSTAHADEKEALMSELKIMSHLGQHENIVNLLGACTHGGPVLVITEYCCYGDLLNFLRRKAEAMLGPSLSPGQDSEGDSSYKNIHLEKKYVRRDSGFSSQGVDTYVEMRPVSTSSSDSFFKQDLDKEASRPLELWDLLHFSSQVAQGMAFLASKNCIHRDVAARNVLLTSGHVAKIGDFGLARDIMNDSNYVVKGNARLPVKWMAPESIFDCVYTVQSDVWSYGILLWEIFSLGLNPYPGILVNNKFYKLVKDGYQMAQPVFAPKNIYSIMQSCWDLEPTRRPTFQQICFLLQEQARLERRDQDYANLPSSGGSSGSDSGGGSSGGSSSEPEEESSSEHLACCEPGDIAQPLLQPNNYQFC
In short: (§2)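 Wild-type or 5xFAD mice fed PLX5622 (1200 ppm) in AIN-76A chow from 1.5 months of age, examined in 4- and 7-month-old cohorts. Brain sections stained with a Prussian blue kit per kit instructions to detect iron deposits (microbleeds).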

Mus musculus [13] = test: Antialzheimer activity in 5XFAD mouse assessed as number of plaques in subiculum at 1200 ppm administered as rodent chow starting from 1.5 months and measured after 7 months by immunolabeling based confocal microscopic analysis (reference value: 139 to 212); assay type: functional; details: route po, time 5.5 months, 4015 h
[14] = target: Tyrosine-protein kinase Fyn (Homo sapiens, UniProt P06241); test: Inhibition of FYN (unknown origin)
Sequence of Tyrosine-protein kinase Fyn (P06241 whole entry): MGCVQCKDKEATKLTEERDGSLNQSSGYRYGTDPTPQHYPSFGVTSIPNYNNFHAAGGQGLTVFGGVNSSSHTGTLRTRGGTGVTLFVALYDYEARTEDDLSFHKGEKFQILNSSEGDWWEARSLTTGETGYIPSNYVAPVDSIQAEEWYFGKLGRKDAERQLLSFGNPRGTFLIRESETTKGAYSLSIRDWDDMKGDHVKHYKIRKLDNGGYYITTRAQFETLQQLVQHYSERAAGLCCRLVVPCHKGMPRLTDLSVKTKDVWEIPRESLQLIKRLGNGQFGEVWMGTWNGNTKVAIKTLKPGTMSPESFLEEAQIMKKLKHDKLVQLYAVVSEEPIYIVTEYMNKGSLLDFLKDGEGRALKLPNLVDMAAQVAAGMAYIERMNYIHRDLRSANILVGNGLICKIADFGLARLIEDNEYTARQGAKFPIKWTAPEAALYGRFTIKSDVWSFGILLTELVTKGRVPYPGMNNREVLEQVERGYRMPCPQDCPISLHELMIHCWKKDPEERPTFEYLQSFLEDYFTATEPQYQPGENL

[15] = target: Dual specificity tyrosine-phosphorylation-regulated kinase 4 (Homo sapiens, UniProt Q9NR20); test: Inhibition of DYRK4 (unknown origin)
Sequence of Dual specificity tyrosine-phosphorylation-regulated kinase 4 (Q9NR20 whole entry): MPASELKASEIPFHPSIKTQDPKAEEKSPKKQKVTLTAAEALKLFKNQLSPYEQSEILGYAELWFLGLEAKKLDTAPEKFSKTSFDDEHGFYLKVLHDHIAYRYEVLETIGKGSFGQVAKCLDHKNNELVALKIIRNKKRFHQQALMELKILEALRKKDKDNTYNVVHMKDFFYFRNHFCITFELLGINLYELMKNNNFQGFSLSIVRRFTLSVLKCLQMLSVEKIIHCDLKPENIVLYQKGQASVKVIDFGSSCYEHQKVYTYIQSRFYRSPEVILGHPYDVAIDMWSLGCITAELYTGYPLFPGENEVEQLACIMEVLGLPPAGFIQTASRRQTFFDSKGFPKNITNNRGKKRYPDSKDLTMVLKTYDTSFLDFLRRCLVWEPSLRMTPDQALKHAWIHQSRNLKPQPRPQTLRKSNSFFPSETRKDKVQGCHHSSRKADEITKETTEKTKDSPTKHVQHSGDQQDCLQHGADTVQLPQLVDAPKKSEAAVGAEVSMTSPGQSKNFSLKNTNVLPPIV

[16] = Toxicity in wildtype mouse assessed as time in platform zone at 1200 ppm administered as rodent chow for 10 to 24 weeks by Morris water maze test (reference value: 0 to 2.7 sec); details: in vivo, po, time 10-24 weeks
[17] = Clearance in dog at 1.00 mg/kg, iv administered as single dose; assay type: ADME, organism-based, Canis lupus familiaris; details: in vivo
[18] = Toxicity in wildtype mouse assessed as number of entries to perimeter zone at 1200 ppm administered as rodent chow for 10 to 24 weeks by Open field test (reference value: 20 to 64); details: in vivo, po, time 10-24 weeks
[19] = target: T1, Macrophage colony-stimulating factor 1 receptor (Mus musculus); test: as §1, with “4” for “7”, “0.362” for “0.059”, “5.194” for “2.835”; assay type: functional; details: route po, time 2.5 months; in short: as §2
[20] = target: Dual specificity protein kinase CLK2 (Homo sapiens, UniProt P49760); test: Inhibition of CLK2 (unknown origin)
Sequence of Dual specificity protein kinase CLK2 (P49760 whole entry): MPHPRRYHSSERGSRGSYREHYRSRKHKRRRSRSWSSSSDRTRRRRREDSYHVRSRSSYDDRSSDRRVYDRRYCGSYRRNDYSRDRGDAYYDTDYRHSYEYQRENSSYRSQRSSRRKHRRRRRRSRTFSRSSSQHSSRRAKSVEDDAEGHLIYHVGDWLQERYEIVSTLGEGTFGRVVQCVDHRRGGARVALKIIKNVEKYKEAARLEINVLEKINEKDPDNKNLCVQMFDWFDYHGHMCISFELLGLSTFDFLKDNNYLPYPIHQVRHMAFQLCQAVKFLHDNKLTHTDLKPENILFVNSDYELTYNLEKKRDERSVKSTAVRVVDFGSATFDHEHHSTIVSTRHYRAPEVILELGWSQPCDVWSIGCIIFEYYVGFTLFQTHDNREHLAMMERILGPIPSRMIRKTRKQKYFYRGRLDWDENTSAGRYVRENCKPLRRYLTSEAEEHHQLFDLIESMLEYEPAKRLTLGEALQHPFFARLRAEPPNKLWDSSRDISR

[21] = target: Serine/threonine-protein kinase pim-2 (Homo sapiens, UniProt Q9P1W9); test: Inhibition of PIM2 (unknown origin)
Sequence of Serine/threonine-protein kinase pim-2 (Q9P1W9 whole entry): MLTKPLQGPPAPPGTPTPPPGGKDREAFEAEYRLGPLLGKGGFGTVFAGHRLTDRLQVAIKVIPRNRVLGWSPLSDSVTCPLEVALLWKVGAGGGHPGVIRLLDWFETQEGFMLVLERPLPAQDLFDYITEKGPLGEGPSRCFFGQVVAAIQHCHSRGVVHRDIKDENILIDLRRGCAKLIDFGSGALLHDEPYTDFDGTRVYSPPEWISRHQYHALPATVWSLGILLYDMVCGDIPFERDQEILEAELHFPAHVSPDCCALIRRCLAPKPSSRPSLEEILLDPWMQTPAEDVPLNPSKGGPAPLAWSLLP

[22] = target: Epidermal growth factor receptor (Homo sapiens, UniProt P00533); test: Inhibition of EGFR (unknown origin)
Sequence of Epidermal growth factor receptor (P00533 whole entry): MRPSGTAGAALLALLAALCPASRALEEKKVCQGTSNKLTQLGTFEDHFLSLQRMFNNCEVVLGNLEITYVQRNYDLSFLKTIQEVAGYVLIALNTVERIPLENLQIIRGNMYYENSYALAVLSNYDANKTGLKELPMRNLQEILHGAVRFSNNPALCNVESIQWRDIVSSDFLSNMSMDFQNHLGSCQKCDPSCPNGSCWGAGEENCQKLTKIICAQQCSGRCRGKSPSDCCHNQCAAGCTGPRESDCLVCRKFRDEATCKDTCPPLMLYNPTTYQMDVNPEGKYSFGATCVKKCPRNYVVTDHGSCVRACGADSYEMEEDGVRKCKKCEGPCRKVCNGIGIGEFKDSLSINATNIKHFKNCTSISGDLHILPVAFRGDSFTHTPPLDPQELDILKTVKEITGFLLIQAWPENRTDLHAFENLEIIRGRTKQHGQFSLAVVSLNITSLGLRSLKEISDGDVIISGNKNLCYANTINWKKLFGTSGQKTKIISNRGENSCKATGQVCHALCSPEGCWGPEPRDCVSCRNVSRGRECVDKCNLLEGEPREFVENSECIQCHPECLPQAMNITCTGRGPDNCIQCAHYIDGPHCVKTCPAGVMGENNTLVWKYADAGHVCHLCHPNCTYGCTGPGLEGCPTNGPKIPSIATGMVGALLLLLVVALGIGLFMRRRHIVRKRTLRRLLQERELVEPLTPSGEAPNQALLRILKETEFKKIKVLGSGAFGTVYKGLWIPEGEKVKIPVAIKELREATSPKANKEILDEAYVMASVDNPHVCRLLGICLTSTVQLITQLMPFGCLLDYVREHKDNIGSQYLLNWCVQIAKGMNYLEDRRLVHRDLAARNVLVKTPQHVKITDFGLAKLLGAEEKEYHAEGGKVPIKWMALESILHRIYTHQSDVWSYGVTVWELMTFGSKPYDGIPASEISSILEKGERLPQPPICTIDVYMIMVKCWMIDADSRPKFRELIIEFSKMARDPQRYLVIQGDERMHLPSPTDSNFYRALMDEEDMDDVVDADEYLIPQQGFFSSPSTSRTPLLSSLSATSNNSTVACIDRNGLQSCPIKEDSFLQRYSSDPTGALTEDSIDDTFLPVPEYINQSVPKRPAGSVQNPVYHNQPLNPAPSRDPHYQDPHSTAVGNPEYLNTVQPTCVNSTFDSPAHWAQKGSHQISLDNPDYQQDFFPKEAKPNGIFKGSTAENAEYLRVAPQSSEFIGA

Mus musculus [23] = test: Effect on circulating leukocytes in wildtype mouse assessed as percentage of CD45+/PI- cells expressing CD11c at 1200 ppm administered as rodent chow for 10 to 24 weeks (reference value: 4.18 to 10.2 %); assay type: functional; details: route po, time 10-24 weeks

**Q.** Which Activity (Mus musculus [1]) does the source give for `FC(F)(F)c1ccc(CNc2ccc(Cc3c[nH]c4ncc(Cl)cc34)cn2)cn1` [PEXIDARTINIB] here?
**A.** The Activity was “Active”.

**Q.** What does the source list for `COc1ncc(F)cc1CNc1ccc(Cc2c[nH]c3ncc(C)cc23)c(F)n1` [PLX-5622]?
**A.** IC50 [2]: > 1 µM; Activity [3]: 0.13 RPKM; half-life [4]: 15 h; bioavailability [5]: 89%; Activity (Mus musculus [6]): Active; Activity [7]: 0.341 RPKM; IC50 [8]: > 1 µM; Activity (Mus musculus [9]): Active; Flu intensity (Mus musculus [10]): 21.124 a.u.; Activity [11]: 0 RPKM; Flu intensity [12]: 0.747 a.u.; Activity (Mus musculus [13]): 97; IC50 [14]: > 1 µM; IC50 [15]: > 1 µM; Time [16]: 0.4 s; clearance [17]: 3 mL/min/kg; Activity [18]: 13; Flu intensity [19]: 0.1 a.u.; IC50 [20]: > 1 µM; IC50 [21]: > 1 µM; IC50 [22]: > 1 µM; Activity (Mus musculus [23]): 3.32%
